Source: ChEMBL document CHEMBL1135642, “Synthesis and biological evaluation of 7,8,9,10-tetrahydroimidazo[1,2-c]pyrido[3,4-e]pyrimdin-5(6H)-ones as functionally selective ligands of the benzodiazepine receptor site on the GABA(A) receptor” (J Med Chem, 2002)
Active and inactive are the calls of the source. The rule behind the calls is not given here.

Key:
[1] = species on record: Rattus norvegicus; experiment: Rat behavioral spontaneous Locomotor Activity; format: functional
Outline: (§1)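 Male Sprague-Dawley rats received the test drug iv in 50% aqueous PEG-400, which also served as the control vehicle. They were then placed in an automated activity monitor, and movement time, total distance and vertical activity were recorded over 15 min. Each drug was compared against vehicle, and NS marks a difference that was not significant.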

[2] = target: T1, Gamma-aminobutyric acid receptor subunit alpha-1 (Homo sapiens) (UniProt P14867); experiment: Maximum percent potentiation against gamma-aminobutyric acid (GABA) A receptor, alpha 1; details: Xenopus laevis
T1 sequence (whole entry): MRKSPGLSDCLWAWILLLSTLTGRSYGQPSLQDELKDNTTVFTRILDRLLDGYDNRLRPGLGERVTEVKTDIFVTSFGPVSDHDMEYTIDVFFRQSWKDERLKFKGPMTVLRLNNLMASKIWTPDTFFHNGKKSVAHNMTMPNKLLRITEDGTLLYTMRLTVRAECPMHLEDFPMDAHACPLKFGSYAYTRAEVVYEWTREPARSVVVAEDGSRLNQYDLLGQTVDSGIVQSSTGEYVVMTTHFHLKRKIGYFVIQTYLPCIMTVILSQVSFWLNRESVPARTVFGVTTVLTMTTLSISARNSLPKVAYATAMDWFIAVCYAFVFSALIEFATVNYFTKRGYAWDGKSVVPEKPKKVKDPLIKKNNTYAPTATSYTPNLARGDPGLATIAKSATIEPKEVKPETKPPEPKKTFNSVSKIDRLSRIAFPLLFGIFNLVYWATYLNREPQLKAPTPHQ
Outline: (§2)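 Xenopus laevis oocytes were injected with human cRNA for the α, β and γ subunits needed to express each receptor subtype (α1, α2, α3 or α5). Electrophysiological recording was used to read potentiation, and the effective concentration and maximal percent potentiation were derived from it.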

[3] = target: T2, Gamma-aminobutyric acid receptor subunit alpha-2 (Homo sapiens) (UniProt P47869); experiment: Maximum percent potentiation against gamma-aminobutyric acid (GABA) A receptor, alpha 2; details: Xenopus laevis; outline: as §2
T2 sequence (whole entry): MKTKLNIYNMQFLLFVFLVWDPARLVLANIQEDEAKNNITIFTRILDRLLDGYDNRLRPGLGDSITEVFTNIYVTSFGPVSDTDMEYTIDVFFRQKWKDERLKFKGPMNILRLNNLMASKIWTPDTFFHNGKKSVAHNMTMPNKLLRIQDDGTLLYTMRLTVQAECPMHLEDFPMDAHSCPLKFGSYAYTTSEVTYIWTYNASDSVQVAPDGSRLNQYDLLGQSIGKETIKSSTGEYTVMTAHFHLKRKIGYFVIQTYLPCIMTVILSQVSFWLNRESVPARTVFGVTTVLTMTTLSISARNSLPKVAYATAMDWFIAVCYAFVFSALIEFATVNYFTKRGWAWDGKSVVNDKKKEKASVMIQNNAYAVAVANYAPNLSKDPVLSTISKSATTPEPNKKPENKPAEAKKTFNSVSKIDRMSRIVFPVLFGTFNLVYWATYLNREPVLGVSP

[4] = target: GABA-A receptor; anion channel; experiment: Binding affinity was determined by displacement of [3H]flumazenil from rat cortex homogenates; format: functional
Outline: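 Displacement of [3H]flumazenil from rat cortex homogenates. Values are averages (±SD); some analogues were run once as a single set of triplicates. NA means an IC50 was not achieved at the highest dose tested.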

[5] = target: T3, Gamma-aminobutyric acid receptor subunit alpha-3 (Homo sapiens) (UniProt P34903); experiment: Maximum percent potentiation against gamma-aminobutyric acid (GABA) A receptor, alpha 3; details: Xenopus laevis; outline: as §2
T3 sequence (whole entry): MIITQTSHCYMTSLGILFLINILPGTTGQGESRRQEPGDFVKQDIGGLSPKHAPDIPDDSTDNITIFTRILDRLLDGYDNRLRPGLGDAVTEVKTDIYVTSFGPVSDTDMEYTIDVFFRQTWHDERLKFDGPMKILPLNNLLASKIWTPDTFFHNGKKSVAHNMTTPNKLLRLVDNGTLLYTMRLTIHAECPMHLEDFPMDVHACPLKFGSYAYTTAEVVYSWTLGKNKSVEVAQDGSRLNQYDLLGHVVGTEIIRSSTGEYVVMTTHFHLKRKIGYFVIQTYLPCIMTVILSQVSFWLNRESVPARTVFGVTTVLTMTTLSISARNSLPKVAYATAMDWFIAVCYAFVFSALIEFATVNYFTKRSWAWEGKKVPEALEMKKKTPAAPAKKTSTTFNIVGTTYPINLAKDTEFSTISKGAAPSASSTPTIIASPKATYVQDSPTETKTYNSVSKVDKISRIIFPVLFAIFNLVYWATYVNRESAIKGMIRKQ

[6] = target: T4, Gamma-aminobutyric acid receptor subunit alpha-5 (Homo sapiens, UniProt P31644); experiment: Effective concentration against Gamma-aminobutyric acid A receptor, alpha 5; parameters: species or system Xenopus laevis; outline: as §2
T4 sequence (P31644 whole entry): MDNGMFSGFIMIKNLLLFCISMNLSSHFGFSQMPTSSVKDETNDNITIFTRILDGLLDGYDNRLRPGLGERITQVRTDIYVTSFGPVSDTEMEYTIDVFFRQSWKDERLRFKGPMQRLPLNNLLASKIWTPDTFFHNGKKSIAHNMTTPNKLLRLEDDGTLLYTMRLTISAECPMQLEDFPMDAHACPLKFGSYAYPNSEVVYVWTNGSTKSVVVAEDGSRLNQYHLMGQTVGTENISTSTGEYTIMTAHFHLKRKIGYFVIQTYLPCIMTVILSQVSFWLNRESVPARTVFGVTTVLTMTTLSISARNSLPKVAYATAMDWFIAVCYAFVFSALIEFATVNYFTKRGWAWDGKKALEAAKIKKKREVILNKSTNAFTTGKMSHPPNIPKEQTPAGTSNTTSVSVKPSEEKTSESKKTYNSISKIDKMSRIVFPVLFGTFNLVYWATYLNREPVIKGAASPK

[7] = target: T5, Gamma-aminobutyric acid receptor subunit alpha-3 (Homo sapiens, UniProt P34903); experiment: Effective concentration against gamma-aminobutyric acid (GABA) A receptor, alpha 3; parameters: species or system Xenopus laevis; outline: as §2
T5 sequence (P34903 whole entry): T3 sequence (whole entry)

[8] = target: T6, Gamma-aminobutyric acid receptor subunit alpha-5 (Homo sapiens) (UniProt P31644); experiment: Maximum percent potentiation against gamma-aminobutyric acid (GABA) A receptor, alpha 5; details: Xenopus laevis; outline: as §2
T6 sequence (whole entry): T4 sequence (P31644 whole entry)

[9] = target: T7, Gamma-aminobutyric acid receptor subunit alpha-1 (Homo sapiens, UniProt P14867); experiment: Effective concentration against gamma-aminobutyric acid (GABA) A receptor, alpha 1; parameters: species or system Xenopus laevis; outline: as §2
T7 sequence (P14867 whole entry): T1 sequence (whole entry)

[10] = target: T8, Gamma-aminobutyric acid receptor subunit alpha-2 (Homo sapiens, UniProt P47869); experiment: Effective concentration against gamma-aminobutyric acid (GABA) A receptor, alpha 2; parameters: species or system Xenopus laevis; outline: as §2
T8 sequence (P47869 whole entry): T2 sequence (whole entry)

[11] = target: GABA-A receptor; anion channel (Rattus norvegicus) (UniProt O09028+P15431+P18506+P18508+P19969+P20236+P23574+P23576+P28471+P28473+P30191+P62813+P63079+P63138+Q91ZM7+Q9ES14); experiment: Binding affinity by displacement of [3H]flumazenil from rat cortex homogenates; Not active; format: functional
Outline: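 Displacement of [3H]flumazenil from rat cortex homogenates. […] Values are averages (±SD); some analogues were run once as a single set of triplicates. NA means an IC50 was not achieved at the highest dose tested.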

[12] = species on record: Rattus norvegicus; experiment: Rat behavioral spontaneous Locomotor Activity; Not significant.; format: functional, organism-based; outline: as §1

Compound	minimum effective dose on locomotor activity [1]	Activity [2]	Activity [3]	Ki [4]	Activity [5]	EC50 [6]	EC50 [7]	Activity [8]	EC50 [9]	EC50 [10]	NA [11]	NS [12]	OMNI med [1]
COc1ccc(-c2cn3c(O)nc4c(c3n2)CN(Cc2ccccc2)CC4)cc1	0.06 mg/kg	122%	142%										
Oc1nc2c(c3nc(-c4ccccc4F)cn13)CN(CC1CC1)CC2		31%	36%	30 nM	28%	94 nM	424 nM	7%	135 nM	1160 nM			
COc1ccc(-c2cn3c(O)nc4c(c3n2)CN(C(=O)c2ccccc2)CC4)cc1											inactive		
CCCCCC(=O)N1CCc2nc(O)n3cc(-c4ccccc4F)nc3c2C1											inactive		
Oc1nc2c(c3nc(-c4ccccc4F)cn13)CN(Cc1ccncc1)CC2		17%	42%	0.9 nM	58%		33 nM	0%	53 nM	99 nM		inactive	
O=C(c1ccccc1)N1CCc2nc(O)n3cc(-c4cccc(Cl)c4)nc3c2C1											inactive		
Oc1nc2c(c3nc(-c4ccc(F)cc4)cn13)CN(Cc1ccccc1)CC2	1 mg/kg	186%	155%										
Cc1ccc(-c2cn3c(O)nc4c(c3n2)CN(Cc2ccccc2)CC4)cc1		62%	94%	43 nM	174%	650 nM	3830 nM	17%	266 nM	1180 nM			
Cc1nnc2n1-c1ccc(Cl)cc1C(c1ccccc1)=NC2 [ALPRAZOLAM]		327%	333%	3.3 nM	774%	10 nM	69 nM	206%	37 nM	12 nM			0.125 mg/kg
Oc1nc2c(c3nc(-c4ccccc4F)cn13)CNCC2											inactive		
Oc1nc2c(c3nc(-c4ccccc4F)cn13)CN(Cc1cccnc1)CC2	0.5 mg/kg	29%	78%		81%			0%					
Oc1nc2c(c3nc(-c4ccccc4F)cn13)CN(Cc1cccs1)CC2		50%	54%	0.5 nM	96%	375 nM	367 nM	49%	107 nM	67 nM			
O=c1[nH]c2c(c3nc(-c4ccccc4F)cn13)CN(CC1CCCCC1)CC2				0.9 nM		231 nM	213 nM		127 nM	202 nM			
CCCCN1CCc2nc(O)n3cc(-c4ccccc4F)nc3c2C1		70%	86%	7.3 nM	72%	291 nM	394 nM	4%	258 nM	247 nM			
Oc1nc2c(c3nc(-c4cccc(F)c4)cn13)CN(Cc1ccccc1)CC2	2 mg/kg	92%	81%										
CCC(=O)N1CCc2nc(O)n3cc(-c4ccc(OC)cc4)nc3c2C1											inactive		
O=c1[nH]c2c(c3nc(-c4ccc(F)cc4F)cn13)CN(Cc1ccccc1)CC2				2 nM		323 nM	500 nM		92 nM	210 nM			
Cc1ccc(-c2nc3ccc(C)cn3c2CC(=O)N(C)C)cc1 [ZOLPIDEM]		322%	291%		700%	> 3000 nM		< 20%					0.25 mg/kg
